{"source": "ChEMBL document CHEMBL4350961", "about": "“Discovery of Pyrrolo[3,2- d]pyrimidin-4-one Derivatives as a New Class of Potent and Cell-Active Inhibitors of P300/CBP-Associated Factor Bromodomain” (J Med Chem, 2019)", "key": {"[1]": {"system": "Tyrosine-protein kinase ABL1 (Homo sapiens), P00519 [M351T]", "test": "Inhibition of recombinant human ABL M351T mutant (27 to end residues) at 10 uM using EAIYAAPFAKKK as substrate measured after 40 mins in presence of [gamma33P]ATP by scintillation counting method"}, "[2]": {"biological_target": "Mitogen-activated protein kinase kinase kinase 7 (Homo sapiens) (UniProt O43318)", "test": "Inhibition of human TAK1 (1 to 303 residues) using casein as substrate measured after 40 mins in presence of [gamma33P]ATP by scintillation counting method"}, "[3]": {"biological_target": "Dual specificity mitogen-activated protein kinase kinase 6 (Homo sapiens) (UniProt P52564)", "test": "Inhibition of recombinant human MKK6 (4 to end residues) at 10 uM using unactive SAPK2a as substrate measured after 40 mins in presence of [gamma33P]ATP by scintillation counting method"}, "[4]": {"biological_target": "Cyclin-dependent kinase 14/Cyclin-Y (Homo sapiens) (UniProt O94921+Q8ND76)", "test": "Inhibition of human CDK14/cyclinY at 10 uM by radiometric method", "assay_type": "protein-complex assay", "outline": "(§1)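 Kinase panel of 422 kinases screened by Eurofins KinaseProfiler at a single test-compound concentration of 10 µM.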"}, "[5]": {"biological_target": "Mitogen-activated protein kinase 10 (Homo sapiens) (UniProt P53779)", "test": "Inhibition of recombinant full-length human JNK3 at 10 uM using peptide substrate measured after 40 mins in presence of [gamma33P]ATP by scintillation counting method"}, "[6]": {"biological_target": "cAMP-dependent protein kinase catalytic subunit alpha (Homo sapiens) (UniProt P17612)", "test": "Inhibition of recombinant full-length human PKA at 10 uM using Kemptide as substrate measured after 40 mins in presence of [gamma33P]ATP by scintillation counting method"}, "[7]": {"biological_target": "Ribosomal protein S6 kinase alpha-2 (Homo sapiens) (UniProt Q15349)", "test": "Inhibition of recombinant full-length human Rsk3 at 10 uM using KKKNRTLSVA as substrate measured after 40 mins in presence of [gamma33P]ATP by scintillation counting method"}, "[8]": {"biological_target": "AP2-associated protein kinase 1 (Homo sapiens) (UniProt Q2M2I8)", "test": "Inhibition of human AAK1 at 10 uM using peptide substrate measured after 120 mins in presence of [gamma33P]ATP by scintillation counting method", "outline": "as §1"}, "[9]": {"biological_target": "Misshapen-like kinase 1 (Homo sapiens) (UniProt Q8N4C8)", "test": "Inhibition of recombinant human MINK (1 to 310 residues) at 10 uM using myelin basic protein as substrate measured after 40 mins in presence of [gamma33P]ATP by scintillation counting method"}, "[10]": {"biological_target": "Serine/threonine-protein kinase pim-1 (Homo sapiens) (UniProt P11309)", "test": "Inhibition of recombinant full-length human Pim1 at 10 uM using KKRNRTLTV as substrate measured after 40 mins in presence of [gamma33P]ATP by scintillation counting method"}, "[11]": {"system": "eIF-2-alpha kinase GCN2 (Homo sapiens), Q9P2K8 [E556G]", "sequence (Q9P2K8 whole entry E556G)": "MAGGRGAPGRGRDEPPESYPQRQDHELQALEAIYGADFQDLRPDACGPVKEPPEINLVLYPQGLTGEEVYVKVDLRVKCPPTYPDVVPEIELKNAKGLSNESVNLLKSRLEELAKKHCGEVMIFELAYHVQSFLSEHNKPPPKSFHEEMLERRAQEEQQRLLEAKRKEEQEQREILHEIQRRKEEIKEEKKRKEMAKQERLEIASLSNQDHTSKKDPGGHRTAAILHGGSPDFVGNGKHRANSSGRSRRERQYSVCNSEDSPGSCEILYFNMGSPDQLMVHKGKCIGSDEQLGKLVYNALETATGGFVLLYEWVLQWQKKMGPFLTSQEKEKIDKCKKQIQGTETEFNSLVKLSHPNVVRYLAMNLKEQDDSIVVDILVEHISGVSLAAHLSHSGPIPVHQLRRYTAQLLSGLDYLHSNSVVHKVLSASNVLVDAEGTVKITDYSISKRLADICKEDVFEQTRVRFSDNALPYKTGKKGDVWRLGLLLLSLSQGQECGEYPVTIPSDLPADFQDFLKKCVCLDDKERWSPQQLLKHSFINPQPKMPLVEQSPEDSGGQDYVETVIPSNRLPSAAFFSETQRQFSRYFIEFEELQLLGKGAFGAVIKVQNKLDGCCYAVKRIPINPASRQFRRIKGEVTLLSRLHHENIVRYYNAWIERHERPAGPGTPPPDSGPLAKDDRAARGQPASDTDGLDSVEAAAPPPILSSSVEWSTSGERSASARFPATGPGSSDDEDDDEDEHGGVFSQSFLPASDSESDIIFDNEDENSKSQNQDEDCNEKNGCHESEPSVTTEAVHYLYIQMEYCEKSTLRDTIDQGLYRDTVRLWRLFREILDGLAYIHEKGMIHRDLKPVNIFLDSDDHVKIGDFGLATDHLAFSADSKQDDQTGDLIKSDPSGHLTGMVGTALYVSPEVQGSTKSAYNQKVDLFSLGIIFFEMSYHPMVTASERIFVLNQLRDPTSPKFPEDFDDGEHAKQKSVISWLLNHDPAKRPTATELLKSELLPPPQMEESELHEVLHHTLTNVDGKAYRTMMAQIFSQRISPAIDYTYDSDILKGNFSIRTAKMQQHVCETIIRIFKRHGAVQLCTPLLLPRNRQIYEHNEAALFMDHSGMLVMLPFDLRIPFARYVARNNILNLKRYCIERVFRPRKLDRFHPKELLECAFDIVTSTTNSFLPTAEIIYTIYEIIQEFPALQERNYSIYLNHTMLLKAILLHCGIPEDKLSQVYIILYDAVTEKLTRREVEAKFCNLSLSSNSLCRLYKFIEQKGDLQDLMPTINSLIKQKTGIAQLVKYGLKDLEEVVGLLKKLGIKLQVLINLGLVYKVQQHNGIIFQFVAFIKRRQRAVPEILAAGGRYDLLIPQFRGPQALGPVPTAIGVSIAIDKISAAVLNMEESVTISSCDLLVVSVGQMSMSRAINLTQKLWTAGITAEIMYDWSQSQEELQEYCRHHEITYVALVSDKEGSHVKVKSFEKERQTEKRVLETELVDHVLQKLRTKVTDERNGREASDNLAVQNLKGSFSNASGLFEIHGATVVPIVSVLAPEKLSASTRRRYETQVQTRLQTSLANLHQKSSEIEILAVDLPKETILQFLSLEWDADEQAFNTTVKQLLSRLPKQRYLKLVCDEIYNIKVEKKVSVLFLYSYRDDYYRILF", "test": "Inhibition of recombinant full-length human GCN2 E556G mutant at 10 uM using RSRSRSRSRSRSRSR as substrate measured after 40 mins in presence of [gamma33P]ATP by scintillation counting method"}, "[12]": {"biological_target": "Mitogen-activated protein kinase kinase kinase kinase 4 (Homo sapiens) (UniProt O95819)", "sequence (O95819 2-1239 limits assumed)": "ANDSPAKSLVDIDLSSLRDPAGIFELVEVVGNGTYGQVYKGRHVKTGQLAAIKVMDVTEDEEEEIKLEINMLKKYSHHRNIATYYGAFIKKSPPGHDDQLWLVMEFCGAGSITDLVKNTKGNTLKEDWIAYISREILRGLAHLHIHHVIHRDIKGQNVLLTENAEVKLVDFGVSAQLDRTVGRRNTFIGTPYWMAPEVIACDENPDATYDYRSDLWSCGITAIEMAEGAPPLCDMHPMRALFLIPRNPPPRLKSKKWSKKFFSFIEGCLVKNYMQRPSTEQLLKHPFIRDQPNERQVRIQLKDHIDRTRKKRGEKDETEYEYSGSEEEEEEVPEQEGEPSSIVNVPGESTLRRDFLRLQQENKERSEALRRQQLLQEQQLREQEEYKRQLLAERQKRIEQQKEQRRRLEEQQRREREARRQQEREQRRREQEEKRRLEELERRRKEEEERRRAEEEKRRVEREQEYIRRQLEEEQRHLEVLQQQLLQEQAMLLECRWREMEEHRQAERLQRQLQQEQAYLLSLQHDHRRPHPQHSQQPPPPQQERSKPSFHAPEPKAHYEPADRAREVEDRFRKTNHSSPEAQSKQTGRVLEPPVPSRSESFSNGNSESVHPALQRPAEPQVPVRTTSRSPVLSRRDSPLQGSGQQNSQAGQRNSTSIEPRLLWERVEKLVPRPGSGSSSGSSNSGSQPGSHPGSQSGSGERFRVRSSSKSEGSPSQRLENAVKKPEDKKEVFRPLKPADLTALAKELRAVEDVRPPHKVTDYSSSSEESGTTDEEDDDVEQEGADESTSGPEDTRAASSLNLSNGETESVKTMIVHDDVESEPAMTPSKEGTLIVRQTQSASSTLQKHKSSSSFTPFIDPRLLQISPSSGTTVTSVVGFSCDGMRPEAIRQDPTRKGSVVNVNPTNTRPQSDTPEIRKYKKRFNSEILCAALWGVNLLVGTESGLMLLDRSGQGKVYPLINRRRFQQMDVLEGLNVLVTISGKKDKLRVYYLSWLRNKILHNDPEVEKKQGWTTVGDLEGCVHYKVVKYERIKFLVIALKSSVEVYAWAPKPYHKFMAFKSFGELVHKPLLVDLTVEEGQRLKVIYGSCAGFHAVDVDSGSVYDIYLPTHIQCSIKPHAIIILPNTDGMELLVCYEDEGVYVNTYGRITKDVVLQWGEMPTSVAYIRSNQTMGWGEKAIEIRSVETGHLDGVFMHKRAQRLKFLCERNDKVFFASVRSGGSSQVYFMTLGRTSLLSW", "test": "Inhibition of recombinant human MAP4K4 (1 to 328 residues) at 10 uM using RLGRDKYKTLRQIRQ as substrate measured after 40 mins in presence of [gamma33P]ATP by scintillation counting method"}, "[13]": {"biological_target": "Serine/threonine-protein kinase N2 (Homo sapiens) (UniProt Q16513)", "sequence (Q16513 whole entry, looked up)": "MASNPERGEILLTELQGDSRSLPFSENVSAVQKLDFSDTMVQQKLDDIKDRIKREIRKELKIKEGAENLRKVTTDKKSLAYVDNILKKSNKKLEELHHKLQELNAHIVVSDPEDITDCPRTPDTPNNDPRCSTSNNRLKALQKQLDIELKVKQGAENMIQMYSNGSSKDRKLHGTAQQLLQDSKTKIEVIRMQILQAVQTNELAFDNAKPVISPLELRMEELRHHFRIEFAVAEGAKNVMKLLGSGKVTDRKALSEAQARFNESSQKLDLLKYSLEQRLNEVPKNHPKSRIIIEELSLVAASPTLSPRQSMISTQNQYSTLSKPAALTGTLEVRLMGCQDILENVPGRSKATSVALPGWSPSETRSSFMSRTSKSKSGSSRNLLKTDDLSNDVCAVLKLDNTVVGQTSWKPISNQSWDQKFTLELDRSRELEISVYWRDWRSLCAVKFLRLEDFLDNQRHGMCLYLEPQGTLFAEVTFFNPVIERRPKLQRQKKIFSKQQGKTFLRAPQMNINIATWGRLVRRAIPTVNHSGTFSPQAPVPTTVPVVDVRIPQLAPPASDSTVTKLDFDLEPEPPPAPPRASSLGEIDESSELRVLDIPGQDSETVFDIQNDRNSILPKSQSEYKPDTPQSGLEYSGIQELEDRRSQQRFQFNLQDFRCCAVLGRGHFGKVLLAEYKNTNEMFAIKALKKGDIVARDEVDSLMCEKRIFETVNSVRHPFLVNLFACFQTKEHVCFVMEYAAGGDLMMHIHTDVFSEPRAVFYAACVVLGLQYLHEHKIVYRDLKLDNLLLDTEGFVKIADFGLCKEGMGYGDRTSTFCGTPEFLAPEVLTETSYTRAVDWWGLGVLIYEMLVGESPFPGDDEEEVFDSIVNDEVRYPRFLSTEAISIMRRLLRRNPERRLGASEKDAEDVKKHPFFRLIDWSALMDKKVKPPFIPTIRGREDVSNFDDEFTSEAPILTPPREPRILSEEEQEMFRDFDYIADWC", "test": "Inhibition of human PRK2 (501 to end residues) using AKRRRLSSLRA as substrate measured after 40 mins in presence of [gamma33P]ATP by scintillation counting method", "outline": "as §1"}, "[14]": {"biological_target": "Serine/threonine-protein kinase Nek2 (Homo sapiens) (UniProt P51955)", "test": "Inhibition of recombinant full-length human NEK2 at 10 uM using myelin basic protein as substrate measured after 40 mins in presence of [gamma33P]ATP by scintillation counting method"}, "[15]": {"species": "Homo sapiens", "test": "Inhibition of recombinant full-length human ATRIP/ATR M211T mutant at 10 uM using GST-cMyc-p53 as substrate measured after 40 mins by fluorescence assay"}, "[16]": {"biological_target": "Activin receptor type-1 (Homo sapiens) (UniProt Q04771)", "sequence (Q04771 whole entry)": "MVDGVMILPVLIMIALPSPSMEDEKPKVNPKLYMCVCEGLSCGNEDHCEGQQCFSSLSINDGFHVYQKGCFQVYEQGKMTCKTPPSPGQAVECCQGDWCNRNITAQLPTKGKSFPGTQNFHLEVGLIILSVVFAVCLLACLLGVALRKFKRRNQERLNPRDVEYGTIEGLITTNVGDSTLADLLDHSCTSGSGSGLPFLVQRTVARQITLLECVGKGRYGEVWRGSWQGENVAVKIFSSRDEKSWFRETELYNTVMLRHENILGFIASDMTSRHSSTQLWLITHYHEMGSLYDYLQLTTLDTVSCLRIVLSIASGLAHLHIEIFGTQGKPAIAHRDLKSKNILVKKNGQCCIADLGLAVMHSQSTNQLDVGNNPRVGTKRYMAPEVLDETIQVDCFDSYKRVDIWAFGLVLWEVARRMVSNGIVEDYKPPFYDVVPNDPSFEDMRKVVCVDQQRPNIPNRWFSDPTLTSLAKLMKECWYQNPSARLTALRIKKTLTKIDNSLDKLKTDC", "test": "Inhibition of recombinant human ALK2 (142 to end residues) at 10 uM using casein as substrate measured after 40 mins in presence of [gamma33P]ATP by scintillation counting method"}, "[17]": {"biological_target": "Nucleosome-remodeling factor subunit BPTF (Homo sapiens, UniProt Q12830)", "test": "Binding affinity to human N-terminal His-tagged FALZ by isothermal titration calorimetry", "outline": "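Bromodomain (His-tag removed by TEV for PCAF and GCN5) in the syringe, ligand in the cell. One 0.4 μL injection, then 19 of 2 μL. Dilution heat subtracted; KD from an independent single-site binding model.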"}, "[18]": {"system": "Receptor tyrosine-protein kinase erbB-2 (Homo sapiens), P04626 [G778D]", "test": "Inhibition of recombinant human ErbB2 G778D mutant (676 to end residues) at 10 uM using poly (Glu, Tyr) 4:1 as substrate measured after 40 mins in presence of [gamma33P]ATP by scintillation counting method"}, "[19]": {"biological_target": "Transient receptor potential cation channel subfamily M member 7 (Homo sapiens) (UniProt Q96QT4)", "test": "Inhibition of recombinant human CHAK1 (1180 to end residues) at 10 uM using myelin basic protein as substrate measured after 40 mins in presence of [gamma33P]ATP by scintillation counting method"}, "[20]": {"biological_target": "Serine/threonine-protein kinase SBK1 (Homo sapiens) (UniProt Q52WX2)", "test": "Inhibition of recombinant full-length human SBK1 at 10 uM using KKLRRTLSVA as substrate measured after 120 mins in presence of [gamma33P]ATP by scintillation counting method"}, "[21]": {"biological_target": "Serine/threonine-protein kinase PAK 6 (Homo sapiens) (UniProt Q9NQU5)", "test": "Inhibition of recombinant human PAK6 (382 to end residues) at 10 uM using RRRLSFAEPG as substrate measured after 40 mins in presence of [gamma33P]ATP by scintillation counting method"}, "[22]": {"biological_target": "Serine/threonine-protein kinase 24 (Homo sapiens) (UniProt Q9Y6E0)", "test": "Inhibition of recombinant human MST3 (1 to 304 residues) at 10 uM using ERMRPRKRQGSVRRRV as substrate measured after 40 mins in presence of [gamma33P]ATP by scintillation counting method"}, "[23]": {"biological_target": "Serine/threonine-protein kinase 33 (Homo sapiens) (UniProt Q9BYT3)", "sequence (Q9BYT3 whole entry, looked up)": "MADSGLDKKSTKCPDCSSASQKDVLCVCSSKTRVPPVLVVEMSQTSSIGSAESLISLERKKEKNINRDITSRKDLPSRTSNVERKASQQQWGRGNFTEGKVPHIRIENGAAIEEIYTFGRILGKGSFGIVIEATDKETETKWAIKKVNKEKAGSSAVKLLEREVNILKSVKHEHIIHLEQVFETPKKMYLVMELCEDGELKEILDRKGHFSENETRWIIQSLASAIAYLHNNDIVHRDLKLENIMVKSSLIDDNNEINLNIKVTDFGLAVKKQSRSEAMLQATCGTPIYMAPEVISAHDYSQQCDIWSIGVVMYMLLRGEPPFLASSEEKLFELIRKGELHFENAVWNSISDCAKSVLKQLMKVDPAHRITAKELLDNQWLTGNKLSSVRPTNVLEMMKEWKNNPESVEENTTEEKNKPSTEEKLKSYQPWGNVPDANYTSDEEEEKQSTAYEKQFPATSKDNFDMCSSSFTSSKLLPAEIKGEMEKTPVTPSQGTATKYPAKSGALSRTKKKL", "test": "Inhibition of recombinant full-length human STK33 at 10 uM using myelin basic protein as substrate measured after 40 mins in presence of [gamma33P]ATP by scintillation counting method"}, "[24]": {"biological_target": "Glycogen synthase kinase-3 alpha (Homo sapiens) (UniProt P49840)", "test": "Inhibition of recombinant human GSK3alpha (2 to end residues) at 10 uM using phospho GS2 peptide as substrate measured after 40 mins in presence of [gamma33P]ATP by scintillation counting method"}}, "note": "Activity calls are given as the source filed them. The calls are words filed in the database; no cut-off is given here.", "data": [{"compound": "CN1C[C@H](Nc2nc3cc[nH]c3c(=O)n2C)C[C@H](c2ccc3c(c2)OCCO3)C1", "values": [{"measurement": "inhibition", "setting": "[1]", "result": "inactive"}, {"measurement": "inhibition", "setting": "[2]", "result": "inactive"}, {"measurement": "inhibition", "setting": "[3]", "result": "inactive"}, {"measurement": "inhibition", "setting": "[4]", "result": "inactive"}, {"measurement": "inhibition", "setting": "[5]", "result": "inactive"}, {"measurement": "inhibition", "setting": "[6]", "result": "inactive"}, {"measurement": "inhibition", "setting": "[7]", "result": "inactive"}, {"measurement": "inhibition", "setting": "[8]", "result": "inactive"}, {"measurement": "inhibition", "setting": "[9]", "result": "inactive"}, {"measurement": "inhibition", "setting": "[10]", "result": "inactive"}, {"measurement": "inhibition", "setting": "[11]", "result": "inactive"}, {"measurement": "inhibition", "setting": "[12]", "result": "inactive"}, {"measurement": "inhibition", "setting": "[13]", "result": "inactive"}, {"measurement": "inhibition", "setting": "[14]", "result": "inactive"}, {"measurement": "inhibition", "setting": "[15]", "result": "inactive"}, {"measurement": "inhibition", "setting": "[16]", "result": "inactive"}, {"measurement": "Kd", "setting": "[17]", "result": 917, "unit": "nM"}, {"measurement": "inhibition", "setting": "[18]", "result": "inactive"}, {"measurement": "inhibition", "setting": "[19]", "result": "inactive"}, {"measurement": "inhibition", "setting": "[20]", "result": "inactive"}, {"measurement": "inhibition", "setting": "[21]", "result": "inactive"}, {"measurement": "inhibition", "setting": "[22]", "result": "inactive"}, {"measurement": "inhibition", "setting": "[23]", "result": "inactive"}, {"measurement": "inhibition", "setting": "[24]", "result": "inactive"}]}]}
